Source: ChEMBL document CHEMBL4038284, “Synthesis of novel quinoline-based 4,5-dihydro-1H-pyrazoles as potential anticancer, antifungal, antibacterial and antiprotozoal agents” (Eur J Med Chem, 2017)
Converted amounts (≈) assume the structure as drawn.

Legend:
[1] = test system: Cryptococcus neoformans; assay: Growth inhibition of Cryptococcus neoformans ATCC 32264 at 31.25 ug/ml incubated for 48 hrs under dark condition by broth microdilution method relative to control; type: functional; conditions: ATCC 32264, 48 h, read-out: GI
Outline: (§1)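 CLSI M27-A3 broth microdilution in RPMI-1640, DMSO ≤1%. Inoculum 1-5 × 10^3 CFU/mL. Incubated 48 h at 30 °C, dark. % inhibition = 100 − (OD405 test − sterility control)/(OD405 growth control − sterility control), with growth and sterility control wells. Triplicate.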

[2] = test system: Leishmania panamensis; assay: Antileshmanial activity against EpiR/GFP fused Leishmania panamensis MHOM/CO/87/UA140 intracellular amastigotes infected in human […] cells after 72 hrs by flow cytometric method; type: functional, cell-based; conditions: MHOM/CO/87/UA140, 72 h
Outline: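 PMA-treated U-937 cells (3 × 10^5 cells/mL) infected with stationary-phase GFP L. panamensis promastigotes (15:1), 3 h at 34 °C, then washed. After 24 h, compounds added at 50, 12.5, 3.125 and 0.78 µg/mL for 72 h at 37 °C. EC50 by Probit; triplicate, two experiments.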

[3] = test system: Escherichia coli; assay: Antibacterial activity against Escherichia coli ATCC 25922 after 24 hrs by resazurin dye based microdilution assay; type: functional; conditions: ATCC 25922, 24 h
Outline: (§2)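 MIC taken as the lowest concentration giving visible inhibition and/or by resazurin (1 mg/mL). Gentamicin was the control. Run in duplicate, repeated at least three times.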

[4] = test system: Candida albicans; assay: Growth inhibition of Candida albicans ATCC 10231 at 31.25 ug/ml incubated for 48 hrs under dark condition by broth microdilution method relative to control; type: functional; conditions: ATCC 10231, 48 h, read-out: GI; outline: as §1
[5] = test system: Klebsiella pneumoniae; assay: Antibacterial activity against ESBL positive Klebsiella pneumoniae ATCC 700603 after 24 hrs by resazurin dye based microdilution assay; type: functional; conditions: Klebsiella pneumoniae, 700603, 24 h; outline: as §2
[6] = test system: Candida albicans; assay: Antifungal activity against Candida albicans ATCC 10231 incubated for 48 hrs under dark condition by broth microdilution method; type: functional; conditions: ATCC 10231, 48 h
Outline: (§3)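 CLSI M27-A3 broth microdilution in RPMI-1640, DMSO ≤1%, compounds at 250-0.98 µg/mL final. Inoculum 1-5 × 10^3 CFU/mL. Incubated 48 h at 30 °C in a moist dark chamber, read at OD405. MIC80 and MIC50 taken from % inhibition dose-response curves (mean ± SEM, triplicate). Amphotericin B was the positive control.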

[7] = test system: U-937; assay: Cytotoxicity against human U937 cells after 72 hrs by MTT assay; type: cell-based; conditions: u-937, 72 h
Outline: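 Exponentially growing U-937 at 1 × 10^5 cells/mL in RPMI-1640 with 10% FBS were exposed to 200, 50, 12.5 and 3.125 µg/mL for 72 h at 37 °C, 5% CO2. MTT for 3 h, stopped with isopropanol/SDS, formazan read at 570 nm, blank-corrected. LC50 by Probit from % viability against untreated cells. Triplicate, at least two independent experiments.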

[8] = test system: Candida albicans; assay: Growth inhibition of Candida albicans ATCC 10231 at 3.4 ug/ml incubated for 48 hrs under dark condition by broth microdilution method relative to control; type: functional; conditions: ATCC 10231, 48 h, read-out: GI
[9] = test system: Candida albicans; assay: Growth inhibition of Candida albicans ATCC 10231 at 15.62 ug/ml incubated for 48 hrs under dark condition by broth microdilution method relative to control; type: functional; conditions: ATCC 10231, 48 h, read-out: GI; outline: as §1
[10] = test system: Candida albicans; assay: Growth inhibition of Candida albicans ATCC 10231 at 7.8 ug/ml incubated for 48 hrs under dark condition by broth microdilution method relative to control; type: functional; conditions: ATCC 10231, 48 h, read-out: GI; outline: as §1
[11] = test system: Trypanosoma cruzi; assay: Antitrypanosomal activity against Trypanosoma cruzi Tulahuen intracellular amastigote harboring LacZ infected in human U937 cells after 72 hrs by CPRG/Nonidet reagent based spectrophotometric method; type: functional, cell-based; conditions: U-937, 72 h
Outline: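 U-937 cells at 2.5 × 10^5 cells/mL in RPMI-1640 with 10% serum and 0.1 µg/mL PMA were infected with β-galactosidase-transfected Tulahuen epimastigotes at 5 parasites per cell. Infected cells were exposed to 50, 12.5, 3.125 and 0.78 µg/mL for 72 h. CPRG (100 uM) and 0.1% Nonidet P-40 were added for 3 h, read at 570 nm. EC50 by Probit. Triplicate, at least two experiments; benznidazole as reference.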

[12] = test system: Candida albicans; assay: Growth inhibition of Candida albicans ATCC 10231 at 250 ug/ml incubated for 48 hrs under dark condition by broth microdilution method relative to control; type: functional; conditions: ATCC 10231, 48 h, read-out: GI; outline: as §1
[13] = test system: Cryptococcus neoformans; assay: Growth inhibition of Cryptococcus neoformans ATCC 32264 at 7.8 ug/ml incubated for 48 hrs under dark condition by broth microdilution method relative to control; type: functional; conditions: ATCC 32264, 48 h, read-out: GI; outline: as §1
[14] = test system: Cryptococcus neoformans; assay: Antifungal activity against Cryptococcus neoformans ATCC 32264 incubated for 48 hrs under dark condition by broth microdilution method; type: functional; conditions: ATCC 32264, 48 h; outline: as §3
[15] = test system: Staphylococcus aureus; assay: Antibacterial activity against vancomycin-intermediate Staphylococcus aureus after 24 hrs by resazurin dye based microdilution assay; type: functional; outline: as §2
[16] = test system: Cryptococcus neoformans; assay: Growth inhibition of Cryptococcus neoformans ATCC 32264 at 62.5 ug/ml incubated for 48 hrs under dark condition by broth microdilution method relative to control; type: functional; conditions: ATCC 32264, 48 h, read-out: GI; outline: as §1
[17] = test system: Candida albicans; assay: Growth inhibition of Candida albicans ATCC 10231 at 125 ug/ml incubated for 48 hrs under dark condition by broth microdilution method relative to control; type: functional; conditions: ATCC 10231, 48 h, read-out: GI; outline: as §1
[18] = test system: Cryptococcus neoformans; assay: Growth inhibition of Cryptococcus neoformans ATCC 32264 at 250 ug/ml incubated for 48 hrs under dark condition by broth microdilution method relative to control; type: functional; conditions: ATCC 32264, 48 h, read-out: GI; outline: as §1
[19] = test system: Klebsiella pneumoniae; assay: Antibacterial activity against carbapenemase positive Klebsiella pneumoniae BAA 1705 after 24 hrs by resazurin dye based microdilution assay; type: functional; conditions: BAA 1705, 24 h; outline: as §2
[20] = test system: Staphylococcus aureus; assay: Antibacterial activity against methicillin-resistant Staphylococcus aureus ATCC 43300 after 24 hrs by resazurin dye based microdilution assay; type: functional; conditions: ATCC 43300, 24 h
Outline: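 Broth microdilution in Mueller Hinton broth, inoculum 5 × 10^5 – 8 × 10^5. Compound stocks diluted in MHB with 5% DMSO and 0.1% Tween 80. Incubation 24 h at 35-37 °C. MIC is the lowest concentration with visible growth inhibition and/or by resazurin (1 mg/mL) read-out. Gentamicin as control. Run in duplicate, replicated at least three times.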

[21] = test system: Cryptococcus neoformans; assay: Growth inhibition of Cryptococcus neoformans ATCC 32264 at 15.62 ug/ml incubated for 48 hrs under dark condition by broth microdilution method relative to control; type: functional; conditions: ATCC 32264, 48 h, read-out: GI; outline: as §1
[22] = test system: Staphylococcus aureus; assay: Antibacterial activity against methicillin-sensitive Staphylococcus aureus ATCC 25923 after 24 hrs by resazurin dye based microdilution assay; type: functional; conditions: ATCC 25923, 24 h; outline: as §2
[23] = test system: Neisseria gonorrhoeae; assay: Antibacterial activity against beta lactamase positive Neisseria gonorrhoeae ATCC 31426 by oxidase test; type: functional
Outline: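 Agar dilution MIC on GC agar with 1% isovitalex containing increasing compound concentrations. Plates inoculated with about 1×10^4 CFU (5 µL). MIC is the lowest concentration that inhibited growth, with growth confirmed by oxidase test. Run in duplicate, repeated at least three times.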

[24] = test system: Candida albicans; assay: Growth inhibition of Candida albicans ATCC 10231 at 62.5 ug/ml incubated for 48 hrs under dark condition by broth microdilution method relative to control; type: functional; conditions: ATCC 10231, 48 h, read-out: GI; outline: as §1
[25] = test system: Pseudomonas aeruginosa; assay: Antibacterial activity against Pseudomonas aeruginosa ATCC 27853 after 24 hrs by resazurin dye based microdilution assay; type: functional; conditions: ATCC 27853, 24 h; outline: as §2
[26] = test system: Cryptococcus neoformans; assay: Growth inhibition of Cryptococcus neoformans ATCC 32264 at 125 ug/ml incubated for 48 hrs under dark condition by broth microdilution method relative to control; type: functional; conditions: ATCC 32264, 48 h, read-out: GI; outline: as §1
[27] = test system: Cryptococcus neoformans; assay: Growth inhibition of Cryptococcus neoformans ATCC 32264 at 3.4 ug/ml incubated for 48 hrs under dark condition by broth microdilution method relative to control; type: functional; conditions: ATCC 32264, 48 h, read-out: GI
[28] = test system: Plasmodium falciparum; assay: Antiplasmodial activity against chloroquine-sensitive Plasmodium falciparum 3D7 assessed as reduction in parasitic LDH activity after 48 hrs by Malstat reagent based […] method; type: functional; conditions: 3D7, 48 h
Outline: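 Unsynchronized P. falciparum 3D7 at 0.5% parasitemia and 1% hematocrit in RPMI with 3% Albumax II. Exposed to 100, 25, 6.25 and 1.56 µg/mL for 48 h at 37 °C under 90% N2/5% CO2/5% O2. After three freeze-thaw cycles, LDH measured with Malstat and NBT/PES, 1 h in the dark, read at 650 nm. IC50 by Probit; triplicate, ≥2 experiments.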

| Compound | inhibition of growth at 31.25 µg/mL [1] [%] | EC50 [2] [µg/mL] | MIC [3] [µg/mL] | inhibition of growth at 31.25 µg/mL [4] [%] | MIC [5] [µg/mL] | MIC50 [6] [µg/mL] | MIC80 [6] [µg/mL] | LC50 [7] [µg/mL] | inhibition of growth at 3.4 µg/mL [8] [%] | inhibition of growth at 15.62 µg/mL [9] [%] | inhibition of growth at 7.8 µg/mL [10] [%] | EC50 [11] [µg/mL] | inhibition of growth at 250 µg/mL [12] [%] | inhibition of growth at 7.8 µg/mL [13] [%] | MIC50 [14] [µg/mL] | MIC80 [14] [µg/mL] | MIC [15] [µg/mL] | inhibition of growth at 62.5 µg/mL [16] [%] | inhibition of growth at 125 µg/mL [17] [%] | inhibition of growth at 250 µg/mL [18] [%] | further results |
| --- | --- | --- | --- | --- | --- | --- | --- | --- | --- | --- | --- | --- | --- | --- | --- | --- | --- | --- | --- | --- | --- |
| Cc1ccc(C2=NN(c3ccccc3)C(c3cccc(Nc4ccnc5cc(Cl)ccc45)c3)C2)cc1 (stereo not given) | 1.72 | 1.83 (≈ 3.74 µM) | > 1000 | 12 | > 1000 | ≥ 250 | ≥ 250 | 1.4 (≈ 2.86 µM) | 2.29 | 7.89 | 2.53 | 1.09 (≈ 2.23 µM) | 28.3 | 0 | ≥ 250 | ≥ 250 | > 1000 | 4.01 | 22.9 | 31.5 | MIC [19]: > 1000 µg/mL; MIC [20]: > 1000 µg/mL; inhibition of growth at 15.62 µg/mL [21]: 0.86%; MIC [22]: > 1000 µg/mL; MIC [23]: > 1000 µg/mL; inhibition of growth at 62.5 µg/mL [24]: 13.1%; MIC [25]: > 1000 µg/mL; inhibition of growth at 125 µg/mL [26]: 7.45%; inhibition of growth at 3.4 µg/mL [27]: 0%; EC50 [28]: 13.5 µg/mL (≈ 27.7 µM) |
| Clc1ccc2c(Nc3cccc(C4CC(c5ccccc5)=NN4c4ccccc4)c3)ccnc2c1 (stereo not given) | 20.4 | 22.7 (≈ 47.7 µM) | > 1000 | 11 | > 1000 | 250 (≈ 526 µM) | ≥ 250 | > 200 | 3.1 | 8.69 | 5.03 | 39.2 (≈ 82.5 µM) | 53 | 13.6 | 250 (≈ 526 µM) | ≥ 250 | > 1000 | 20.5 | 32.4 | 52.3 | MIC [19]: > 1000 µg/mL; MIC [20]: > 1000 µg/mL; inhibition of growth at 15.62 µg/mL [21]: 18.4%; MIC [22]: > 1000 µg/mL; MIC [23]: > 1000 µg/mL; inhibition of growth at 62.5 µg/mL [24]: 20.1%; MIC [25]: > 1000 µg/mL; inhibition of growth at 125 µg/mL [26]: 26.5%; inhibition of growth at 3.4 µg/mL [27]: 9.75%; EC50 [28]: 13.4 µg/mL (≈ 28.1 µM) |
| Clc1ccc2c(Nc3cccc(C4CC(c5ccc(Br)cc5)=NN4c4ccccc4)c3)ccnc2c1 (stereo not given) | 11.8 | 3.59 (≈ 6.48 µM) | > 1000 | 9.65 | > 1000 | ≥ 250 | ≥ 250 | 9.2 (≈ 16.6 µM) | 3.09 | 8.46 | 4.31 | 6.67 (≈ 12 µM) | 44.9 | 7.67 | ≥ 250 | ≥ 250 | > 1000 | 20 | 26.3 | 45.1 | MIC [19]: > 1000 µg/mL; MIC [20]: > 1000 µg/mL; inhibition of growth at 15.62 µg/mL [21]: 7.94%; MIC [22]: > 1000 µg/mL; MIC [23]: > 1000 µg/mL; inhibition of growth at 62.5 µg/mL [24]: 12.6%; MIC [25]: > 1000 µg/mL; inhibition of growth at 125 µg/mL [26]: 20.1%; inhibition of growth at 3.4 µg/mL [27]: 3.29%; EC50 [28]: 5.54 µg/mL (≈ 10 µM) |
